Variants at the floor of the assay were thinned out.

Sequences and labels used below:
B1: tRNA (parent)
chain: GUUCCGUUGGCGUAAUGGUAACGCGUCUCCCUCCUAAGGAGAAGACUGCGGGUUCGAGUCCCGUACGGAACG

Variants of B1 are the subject of this data set. The experiment in a line: yeast fitness relative to wild type (ratio to wild type); higher = fitter; tRNA-Arg(CCU), competitive growth, 37 C, YPD. A digest of the protocol: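 A pool of Saccharomyces cerevisiae strains, each with a tRNA-Arg(CCU) gene variant at the native genomic locus, was competed in YPD at 37°C for 24 hours across six parallel replicates. The variants had been chemically synthesised at a 3% per-site mutation rate over 69 sites, and gene amplicons before and after competition were read by 100-nucleotide paired-end sequencing. Darwinian fitness relative to wild type rested on changes in genotype frequencies. Genotypes required ≥ 100 starting reads, and estimates < 0.5 were set to 0.5.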
C5G G10C U19G A45C G51A: the yeast fitness is at most 0.5.
For C5G U13A C31G G50A G67A, the yeast fitness was at most 0.5.
The same measure for C5G U16A C33A: at most 0.5; for C5G G52A A65G A70U: at most 0.5; for C5G G44C U64C: 0.586.
As for C5G G17C U47A C55A G68A, the yeast fitness worked out at 0.562.
On to C5G G10A C11G U16G, for which the yeast fitness is at most 0.5.
Turning to C5G U26C C30U C49U A69U, the yeast fitness was at most 0.5.
The result for C5G G10A A20U C24U C34U A43U A69C reads 0.667.
The result for C5G G48A G56C A65G reads at most 0.5; that for C5G G12A A36U A42U U59C, at most 0.5.
The same measure for C5G G10C U13G A37C: 0.508.
For C5G U8C A36C A43U, the yeast fitness is at most 0.5.
On to C5G G10C U47A A70G, for which the yeast fitness was at most 0.5.
On to C5G G25A C34A C49G G50A, for which the yeast fitness is at most 0.5.
The same measure for C5G G51C C61G: 0.607; for C5G G10A G52A: 0.741; for C5G G12A U47C C62A: at most 0.5.
The same measure for C5G U7C U8A: 0.56; for C5G G52A: 0.806.
With C5G U7C C11G A43G A65U, the yeast fitness was at most 0.5.
For C5G G38C U47G C62U, the yeast fitness is at most 0.5.
The result for C5G U26A A36C A42G reads at most 0.5.
As for C5G U26C A36C, the yeast fitness is 0.547.
The result for C5G U16C G67A reads at most 0.5; that for C5G U13C A21C G68A, at most 0.5; that for C5G G10C G52A A69U, at most 0.5.
The same measure for C5G U16A A57U: at most 0.5; for C5G G25C C29G A65U: at most 0.5.
As for C5G U7A A20C C31G C34U C62A, the yeast fitness is at most 0.5.
The same measure for C5G U13C C34A A57U: at most 0.5; for C5G G50A C55G A65C: 0.551; for C5G G23C C33U A43C U64A: at most 0.5.
As to C5G G9C G18A G25C A37C A43G, the yeast fitness is at most 0.5.
In the case of C5G U13C A21G C49A, the yeast fitness was at most 0.5.
The same measure for C5G U28G G38C C62G C66U: at most 0.5; for C5G U13A C22G C29G A40U U54C C61G: 0.588; for C5G G18C C31A: at most 0.5.
For C5G G10A C29G, the yeast fitness is at most 0.5.
The result for C5G U26C G44A A70U reads 0.546.
C5G G39C A70G: the yeast fitness was 0.596.
On to C5G G12A C46U G52C, for which the yeast fitness was 0.61.
The result for C5G U8G C11G C49U C61G reads at most 0.5; that for C5G U13C A21C, 0.585; that for C5G G18A G48C G67A, at most 0.5.
For the variant C5G G10C A43U C62A, the yeast fitness is at most 0.5.
The same measure for C5G U7A C27A C29A: at most 0.5; for C5G G39C: 0.675; for C5G U13C C24U C49U A70G: at most 0.5.
In the case of C5G U13G A20U A37G G52C G68A, the yeast fitness was at most 0.5.
The result for C5G G10A C11G U16G C33G C61A reads at most 0.5.
The same measure for C5G U13C C31A A43G G50C: at most 0.5; for C5G G18A G25A C61A: at most 0.5.
For C5G U19G C22U U32C A65C, the yeast fitness is at most 0.5.
Consider C5G U8C G12A C46U G68A, for which the yeast fitness is at most 0.5.
The same measure for C5G G9C G56C: at most 0.5.
Consider C5G G41C U47G, for which the yeast fitness is at most 0.5.
The same measure for C5G G41C U47A: 0.526.
The result for C5G U7C A14C G51C reads 0.697; that for C5G U26G A36C C66A, at most 0.5; that for C5G U8A C29A U35C, at most 0.5.
As for C5G U8A G52C U53A, the yeast fitness is at most 0.5.
The result for C5G G18C C60G reads at most 0.5; that for C5G G56A G58C, 0.756.
The same measure for C5G U19G C31U U32A A45U A70U: at most 0.5; for C5G G50A A69C: 0.571.
The result for C5G G50A A69U reads 0.742; that for C5G U16A A43G, 0.573.
In the case of C5G U16A G48A U54C, the yeast fitness amounted to 0.701.
The same measure for C5G G25A C34G A42U G50C U54C A70C: at most 0.5; for C5G U13A A20G U35A A40G G63U: at most 0.5; for C5G U8A A14G: at most 0.5.
The result for C5G U7A C22U C30A C49G C62G reads at most 0.5; that for C5G G17C G23C C33G A43C, at most 0.5; that for C5G G10A C11G U16G C33G A65G, at most 0.5.
The result for C5G U19C U54C A69U reads at most 0.5; that for C5G U19C U54C A69C, at most 0.5; that for C5G G10A C11G U16G C33G G58A A65G, at most 0.5.
For the variant C5G G25A U47C, the yeast fitness was 0.781.
C5G G23C G48A G67A: the yeast fitness came to 0.567.
The same measure for C5G U26C A37G C60A: at most 0.5; for C5G G25A A45C: 0.705.
For C5G U7C A45U C55G, the yeast fitness is at most 0.5.
The result for C5G U8C C55G reads at most 0.5.
The same measure for C5G U26C G44A: 0.529.
In the case of C5G G23A G44C G67U, the yeast fitness came out at 0.589.
For C5G G10C G67A, the yeast fitness is at most 0.5.
The result for C5G U26C A45C G63A reads at most 0.5; that for C5G G9C A57U, at most 0.5.
The result for C5G U16A U19G A20C C27U C29U C30U A70U reads at most 0.5; that for C5G U13A C31G G50A G67A A69G, at most 0.5; that for C5G G10A C11G U16G C33G U59C, at most 0.5.
As for C5G U28A A57C C66G, the yeast fitness is at most 0.5.
With C5G U13C A20C U32G C46U G58C, the yeast fitness was at most 0.5.
In the case of C5G G38A U59C, the yeast fitness was at most 0.5.
On to C5G U26C G44A A69U, for which the yeast fitness is at most 0.5.
The result for C5G U8A G39A reads at most 0.5; that for C5G U8G C11G C49A G52C, at most 0.5.
For the variant C5G G41C C49U, the yeast fitness is 0.543.
C5G U13C C29U C62U: the yeast fitness was at most 0.5.
The same measure for C5G G17C G25A A40C G68A: at most 0.5.
The result for C5G G25A C46U A69U reads 0.576; that for C5G G12U A45U A57U, at most 0.5; that for C5G U16A C61U, 0.589.
The result for C5G U13A reads 0.906; that for C5G U13C, 0.875; that for C5G U13C C22G C29G A45C G68C A69G, at most 0.5.
For C5G G18C G56C, the yeast fitness was at most 0.5.
C5G U26G: the yeast fitness was found to be 0.625.
Consider C5G U26A, for which the yeast fitness is 0.815.
Regarding C5G U26C, the yeast fitness came out at 0.803.
Take C5G G39A U47G C49G A69C: the yeast fitness was found to be 0.764.
The result for C5G G51U G67C reads at most 0.5; that for C5G U16C C33U C66A, at most 0.5.
The same measure for C5G U8A C62A A69U: at most 0.5; for C5G G17A C22U C46U C66U A70C: 0.62; for C5G U7G C61U: 0.649.
The same measure for C5G G58C: 0.859; for C5G U13G C29U A40G: at most 0.5.
Regarding C5G G18C C61U A65C, the yeast fitness is at most 0.5.
With C5G U26C A69C, the yeast fitness is 0.617.
The same measure for C5G G17C C60U: 0.686; for C5G G10A C11G U16G C33G U47A C60A: at most 0.5; for C5G G10A A20U U26C U35C C49A G56A U64A: at most 0.5.
The same measure for C5G G48C G56A: 0.544.
For C5G G12C G18A C24U C29U A36G, the yeast fitness was 0.608.
The same measure for C5G U7C C49U: 0.524.
The result for C5G U13G A20U A37G A69U reads at most 0.5; that for C5G G41C, 0.736; that for C5G G41A, 0.698.
The same measure for C5G G12A C46U G48A G52C: at most 0.5.
On to C5G U7A A20C, for which the yeast fitness came to 0.694.
The same measure for C5G U7C C24G A43C: 0.629; for C5G U7G G38A A40C G56A C60U C61G: at most 0.5.
The result for C5G G9C A42G U54C reads 0.641.
The same measure for C5G U8A G41C U47A C61A G67C: at most 0.5.
With C5G G9C C30G, the yeast fitness is at most 0.5.
Consider C5G U19C G25A, for which the yeast fitness amounted to 0.716.
In the case of C5G U8C G48C, the yeast fitness was at most 0.5.
On to C5G U8C, for which the yeast fitness amounted to 0.843.
Take C5G U8G: the yeast fitness turned out to be 0.527.
The result for C5G U16A C34G G39C C55A A57C reads at most 0.5; that for C5G G18A C55A C61U, at most 0.5.
The result for C5G G18A A42C A45C reads at most 0.5; that for C5G G38C G68A, at most 0.5; that for C5G G39A A43U, 0.575.
As for C5G G17A A40C, the yeast fitness is 0.651.
Consider C5G U8C U47A G68C, for which the yeast fitness is at most 0.5.
The result for C5G G39A C46U G67A reads at most 0.5.
The result for C5G G23A G25C reads at most 0.5; that for C5G G23A A69C, at most 0.5; that for C5G G17C U47A C55A, 0.516.
With C5G G18A A57G A65C, the yeast fitness was at most 0.5.
The same measure for C5G G23A C34A: 0.723; for C5G G56C: 0.662.
For the variant C5G U8C C11A A15G G18A C30G, the yeast fitness is at most 0.5.
The result for C5G U13G C29U A40G C60U A65G C66U reads at most 0.5.
The result for C5G G25C G56A reads 0.62; that for C5G U7C U54A G63A, at most 0.5.
The same measure for C5G G18A: 0.713; for C5G G18C: 0.733; for C5G G25A C61U: 0.716.
In the case of C5G U13C A37U G51C A57C, the yeast fitness was at most 0.5.
The result for C5G U8A G39A C55U A70C reads 0.623; that for C5G G17C A20C A21U C27U C33G, at most 0.5.
In the case of C5G G9C C33G A45G C55G G56C, the yeast fitness is at most 0.5.
As for C5G G23C C31U A37C, the yeast fitness is at most 0.5.

The values are drawn from the RNAGym collection of RNA variant scans (doi:10.1126/science.aae0568).
